# Screens deposited in PubChem BioAssay by several laboratories.
# Most compounds without a hit are left out; they make up all but 2.9% or so of the library.
# CRFBP-R2 block – antagonists of CRF-BP/CRF-R2 complex, primary screen, cell-based, HEK293, calcium dye fluorescence, uHTS; CRF-induced calcium fluorescence; inhibition, % at 11.8 µM; 350,000 compounds, 0.59% hits; AID 588475, 2011;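 active = inhibition of the ligand-induced calcium signal above about 50% at the single tested concentration, limit read from the data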
# DDE Tn6 FP inh – inhibitors of Tn6 peptide binding to fibrin DD(E), primary screen, biochemical, fluorescence polarization, human fibrin, Tn6 probe; Fibrinogen beta chain (Homo sapiens), P02675; Fibrin DD(E) TRITC-Tn6 fluorescence polarization displacement; 370,000 compounds, 0.21% hits; inhibition, % at 8.3 µM;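 active = inhibition above a per-campaign cutoff: mean of compounds within control limits plus 3 SD, cut at about 15% in these data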;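 note: 0% = median of all compound wells on the plate and 100% = blocking peptide control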
# DDE Tn7 FP inh – inhibitors of Tn7 peptide binding to fibrin DD(E), primary screen, biochemical, fluorescence polarization, human fibrin, Tn7 probe; Fibrinogen beta chain (Homo sapiens), P02675; FP displacement of FITC-Tn7 peptide from fibrin DD(E); 0% = median of compound wells per plate; inhibition, % at 8.3 µM; 370,000 compounds, 0.13% hits;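 active = inhibition above the mean of compounds falling within the control limits plus 3 SD of them, cut at about 14% in these data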;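 note: 0% = plate median of compound wells and 100% = 10 µM Aha-Tn7 peptide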
#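 Assay system: Human clot-derived fibrin DD(E) complex | Buffer or medium: Tris/NaCl/CaCl2 buffer, pH 7.8 | Repeats: One replicate per compound | Benchmarks: Aha-Tn7 high control | Measure: % inhibition scaled between sample-field median and high-control FP | Schedule: 10 min plus 3 h, room temperature | Signal: Fluorescence polarization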
# proKLK7 act – proKLK7 zymogen activators, primary screen, biochemical, fluorescence intensity; 370,000 compounds, 0.9% hits; AID 652039, 2013; activation, % at 7 µM; Kallikrein-7 (Homo sapiens), P49862; purified proKLK7, EDANS-DABCYL substrate fluorescence; 100% is mature enzyme control, 0% vehicle;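 active = activation above the mean of all tested compounds plus 3 SD, computed per campaign excluding outliers beyond control limits, cut at about 13% in these data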
# Target sequence (P49862 whole entry, looked up): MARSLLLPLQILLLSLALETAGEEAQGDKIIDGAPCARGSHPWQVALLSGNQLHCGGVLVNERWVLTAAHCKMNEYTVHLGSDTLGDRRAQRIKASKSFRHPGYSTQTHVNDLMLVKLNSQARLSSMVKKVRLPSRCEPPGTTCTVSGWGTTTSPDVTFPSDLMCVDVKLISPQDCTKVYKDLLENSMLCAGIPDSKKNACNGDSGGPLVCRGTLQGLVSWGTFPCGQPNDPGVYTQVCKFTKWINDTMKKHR
# CendR NRP1 mod – modulators of CendR peptide binding to NRP-1, primary screen, biochemical, fluorescence polarization, uHTS | Neuropilin-1 (Homo sapiens), O14786 | FAM-RPARPAR peptide binding to NRP-1 | inhibition, % at 25 µM | 360,000 compounds, 0.85% hits;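 active = inhibition or corrected inhibition above about 18%, plus a signal ratio from 0.5 to 1.5, limit read from the data, passing the limit was not always enough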
# CRFBP-R2 agonist – agonists of CRF-BP/CRF-R2 complex, primary screen, cell-based, HEK293, calcium dye fluorescence, uHTS. CRF-binding protein / CRF receptor 2 complex (human). calcium dye fluorescence (FLIPR); percent of saturating CRF peptide response. activation, % at 13.2 µM. 350,000 compounds, 0.46% hits. AID 588473, 2011;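 active = activation of at least 50%, plus an integration ratio under a set limit after plate pattern correction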;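 note: plate controls were neutral control wells without compound for no effect and CRF at EC100 for full effect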
# Numbers without * were called inactive; / = no result given.
SMILES,CRFBP-R2 block,DDE Tn6 FP inh,DDE Tn7 FP inh,proKLK7 act,CendR NRP1 mod,CRFBP-R2 agonist
COc1ccc(C2C3=C(CCCC3=O)Nc3c(-c4ccccc4)c(C)nn32)cc1 (stereo not drawn),20.6,/,/,/,-9.2,-11.8
COCCNC(=O)c1cc(-c2ccccc2)nn1CC1CC(c2cccc([N+](=O)[O-])c2)=NO1 (stereo not drawn),1.5,-2.7,-1.5,-0.1,31.2*,-0.3
ON1C(c2ccc(Cl)cc2Cl)N(O)[C@H]2CCCC[C@H]21 (stereo partly drawn),50.8*,1.0,5.8,-0.7,-3.7,-2.2
CCCCCOc1ccc(C(=O)OCC(=O)Nc2cc(C)on2)cc1,-30.6,1.2,5.7,-0.4,12.9,4.9
Cc1ccc(C(=O)Nc2nccs2)cc1,8.0,0.3,-2.0,-0.4,5.9,-4.4
CCCOc1ccc(-c2nc(C#N)c(N3CCN(C)CC3)o2)cc1,9.7,-4.9,4.5,-0.2,34.1*,0.4
OCCN1CCCC12CCC(c1ccccc1)CC2 (stereo not drawn),/,-10.2,2.0,0.2,/,/
Cc1cc(Nc2ccccc2)nc(-c2ccccc2O)n1,-8.0,-13.6,-2.3,2.0,3.8,1.8
Cc1cccc(C(=O)NC(=S)NNC(=O)Cc2ccccc2)c1,17.2,-8.0,-5.8,-0.5,1.7,136.5*
Cc1c(Br)c(=O)oc2c(C)c(O)ccc12,9.3,-2.0,-10.3,-2.8,5.8,3.3
CC1=NOC(=O)/C1=C\c1ccc(-c2ccc(Cl)c(C(=O)O)c2)o1,-14.9,-1.9,0.2,0.8,-54.7,17.3
Cc1cccc(C(=O)NC(=S)NNC(=O)COc2c(C)cccc2C)c1,-90.3,7.7,0.0,-0.1,6.0,166.5*
COc1ccc(/C=C2/CCC(CN3CCOCC3)C2=O)cc1 (stereo not drawn),57.3*,5.9,2.9,-0.9,13.6,12.4
CC(C)(C)C(=O)/C=c1\[nH]c(=O)/c(=C\c2ccc(F)cc2)s1,-7.9,-15.1,-5.9,0.6,-14.3,1.9
COc1ccccc1-c1sc2ccccc2c1-c1ccc(O)cc1,9.0,-5.8,-7.5,-0.5,7.2,2.0
C(#CC1=CCCCC1)CNCc1ccccc1,/,-3.8,1.3,-0.2,/,/
COc1cc(OC)cc(C(=O)N[C@H](C(=O)NC2CCCc3ccccc32)C(C)C)c1 (stereo partly drawn),2.3,3.0,-0.3,-0.7,27.1*,-4.7
O=c1[nH]c2ccccc2c(O)c1O,97.2*,2.2,-2.5,-16.6,11.1,-0.5
O=[N+]([O-])c1ccc(O)c(-c2cc(C(F)(F)F)nc(-c3ccccc3)n2)c1,59.1*,1.0,2.7,-0.6,5.9,62.4*
CSC1=NSC2=NC(=O)/C(=C\c3coc4ccccc4c3=O)C(=N)N12,-200.9,2.2,-2.2,-8.4,122.2,197.1*
COCCC(=O)N1CCC(Oc2ccc(C(=O)NCCn3cccn3)cc2)CC1,-4.7,-6.8,-3.9,-0.4,36.3*,0.2
O=c1[nH]c2ccc([N+](=O)[O-])cc2nc1/C=C(\O)c1ccccc1,-10.8,5.6,4.4,0.5,84.5*,4.9
COc1ccc(/C=C2\CCC(C3CCCC3)C2=O)cc1 (stereo not drawn),-15.3,-3.4,1.9,-0.2,11.8,1.8
CCOC(=O)C(=CNc1cccc(C)c1C)C(=O)OCC,-9.4,-1.7,3.8,-0.1,-10.2,0.1
Cc1ccc2oc(C(=O)N3CCCCCC3)c(C)c2c1,-12.5,1.0,4.1,-0.4,26.1*,2.7
CC1Cc2ccccc2N1C(=O)COC(=O)c1ccccc1NCCO (stereo not drawn),-3.3,1.7,-0.9,11.7,1.2,0.0
CCCCNC(=O)[C@H]1C[C@H]1[C@@H](O)[C@H](CO)NC(=O)[C@H](CC(C)C)NC(=O)OC(C)(C)C,-0.2,/,/,/,33.8*,0.5
c1cc2c(cc1C1CCCCC1)c1c3n2CCN=C3CCC1,-14.2,-3.4,5.0,2.2,1.4,0.1
